Data taken from ChEMBL document CHEMBL4118238, “Facilely accessible quinoline derivatives as potent antibacterial agents” (Bioorg Med Chem, 2018).
Converted amounts (≈) assume the structure as drawn. The source made the active and inactive calls. The rule behind the calls is not given here.

What was measured:
Clostridioides difficile [1] = assay: Antibacterial activity against Clostridium difficile UK6 by CLSI M11-A7 protocol based method; type: functional
Summary of the method: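 C. difficile UK6 MICs followed CLSI media and methods for anaerobe susceptibility testing. MIC was taken as the lowest concentration giving complete growth inhibition. DMSO stocks were used, with final DMSO below 0.5%. Runs were repeated at least three times, in duplicate each time.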

Staphylococcus aureus = assay: Antibacterial activity against methicillin-resistant Staphylococcus aureus ATCC 33591 by CLSI M11-A7 protocol based method; type: functional
Summary of the method: (§1)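 Broth MIC by a previously described standard protocol; MIC is the lowest concentration giving complete growth inhibition. Compounds were dosed from DMSO stocks with final DMSO below 0.5%. Each experiment was repeated at least three times in duplicate.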

[2] = system: Staphylococcus epidermidis; assay: Antibacterial activity against methicillin resistant Staphylococcus epidermidis RP62A by CLSI M11-A7 protocol based method; type: functional; summary of the method: as §1
Enterococcus faecalis = assay: Antibacterial activity against vancomycin resistant Enterococcus faecalis ATCC 700802 by CLSI M11-A7 protocol based method; type: functional; summary of the method: as §1
HepG2 = assay: Cytotoxicity against human HepG2 cells assessed as reduction in cell viability after 24 hrs by MTT assay; type: cell-based; settings: HepG2, 24 h
Summary of the method: (§2)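 Cells were grown in DMEM with 10% FBS and 1% penicillin/streptomycin at 37°C, 5% CO2, then seeded at 10^4 cells/well overnight. They were exposed to 128 to 0.125 µg/ml compound, or 1% DMSO control, for 24 h at 37°C. MTT was added for 4 h, formazan dissolved in DMSO for 15 min, and A540 read. IC50 was relative to control-treated cells, in three replicates.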

Clostridioides difficile [3] = assay: Antibacterial activity against Clostridium difficile UK6 infected in C57BL/6 mouse assessed as increase in mouse survival at 50 mg/kg, po bid via gavage for 5 days starting from 4 hrs post challenge measured from day 3 to 5 during compound dosing relative to control; type: functional
Summary of the method: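 Female C57BL/6 mice (6 weeks) received a six-antibiotic cocktail in drinking water for 5 days, then autoclaved water for 2 days and clindamycin 10 mg/kg ip on day −1. On day 0 they were challenged by gavage with 10^6 CFU UK6 spores. Compound was given by gavage at 50 mg/kg 4 h post-challenge, then twice daily from day 1 for five days. Survival was monitored daily versus an untreated infected group (n=10 per group).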

[4] = Selectivity index, ratio of IC50 for HEK293 cells to MIC for Clostridium difficile UK6; type: toxicity; settings: human, read-out: Selectivity Index
Mus musculus [5] = assay: Toxicity in C57BL/6 mouse assessed as diarrhea at 50 mg/kg, po bid via gavage for 5 days starting from 4 hrs post challenge measured; type: organism-based; settings: in vivo
Summary of the method: (§3)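 Uninfected female 6-week C57BL/6 mice (n=5) received 50 mg/kg by gavage on the infected group's schedule: at 4 h, then twice daily for five days. They were monitored daily for five days for weight change, survival, diarrhea and other disease signs.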

Clostridioides difficile [6] = assay: Antibacterial activity against Clostridium difficile UK6 infected in C57BL/6 mouse assessed as decrease in bacterial count in feces at 50 mg/kg, po bid via gavage for 5 days starting from 4 hrs post challenge by serial dilution method relative to control; type: functional; parameters: scale not given: the % may be the effect or the level left
Summary of the method: (§4)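 Female 6-week C57BL/6 mice (n=10 per group) got an antibiotic cocktail in drinking water for 5 days and autoclaved water for 2 days. Clindamycin 10 mg/kg ip followed one day before gavage of 10^6 CFU UK6 spores. Dosing was 50 mg/kg by gavage at 4 h, then twice daily for five days. Feces from days 1, 3 and 5 were ethanol-shocked, serially diluted and plated anaerobically 48 h. Counts are CFU/g, triplicate plates.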

HEK-293T = assay: Cytotoxicity against HEK293T cells assessed as reduction in cell viability after 24 hrs by MTT assay; type: cell-based; settings: Homo sapiens; summary of the method: as §2
[7] = Selectivity index, ratio of IC50 for human HepG2 cells to MIC for Clostridium difficile UK6; type: toxicity; settings: read-out: Selectivity Index
Clostridioides difficile [8] = assay: Antibacterial activity against Clostridium difficile UK6 infected in C57BL/6 mouse assessed as decrease in diarrhea at 50 mg/kg, po bid via gavage for 5 days starting from 4 hrs post challenge measured daily during compound dosing; type: functional, organism-based
Summary of the method: (§5)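 Female 6-week C57BL/6 mice (n=10 per group) were antibiotic-pretreated, given clindamycin, then gavaged with 10^6 CFU UK6 spores. Compound was given at 50 mg/kg by gavage at 4 h post-challenge, then twice daily for five days. Mice were checked daily for five days. Percent diarrhea is mice with diarrhea divided by mice in the group, compared by Pearson chi-square.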

Mus musculus [9] = assay: Toxicity in C57BL/6 mouse assessed as development of Clostridium difficile infection symptoms at 50 mg/kg, po bid via gavage for 5 days starting from 4 hrs post challenge measured; type: organism-based; settings: in vivo; summary of the method: as §3
Clostridioides difficile [10] = assay: Antibacterial activity against Clostridium difficile UK6 infected in C57BL/6 mouse assessed as decrease in diarrhea at 50 mg/kg, po bid via gavage for 5 days starting from 4 hrs post challenge measured after 2 days relative to control; type: functional; parameters: scale not given: the % may be the effect or the level left; summary of the method: as §5
Clostridioides difficile [11] = assay: Antibacterial activity against Clostridium difficile UK6 infected in C57BL/6 mouse assessed as decrease in bacterial count in feces at 50 mg/kg, po bid via gavage for 5 days starting from 4 hrs post challenge measured after 5 days by serial dilution method relative to control; type: functional; summary of the method: as §4

Compound | MIC (Clostridioides difficile [1]) | MIC (Staphylococcus aureus) | MIC [2] | MIC (Enterococcus faecalis) | other results
COc1cc2nccc(Nc3ccc(C)cc3)c2cc1OCc1ccc(C(F)(F)F)cc1 | 4 µg/mL (≈ 9.12 µM) | 3 µg/mL (≈ 6.84 µM) | 3 µg/mL (≈ 6.84 µM) | 3 µg/mL (≈ 6.84 µM) | –
CN[C@H](CC(C)C)C(=O)N[C@H]1C(=O)N[C@@H](CC(N)=O)C(=O)N[C@H]2C(=O)N[C@H]3C(=O)N[C@H](C(=O)N[C@H](C(=O)O)c4cc(O)cc(O)c4-c4cc3ccc4O)[C@H](O)c3ccc(c(Cl)c3)Oc3cc2cc(c3O[C@@H]2O[C@H](CO)[C@@H](O)[C@H](O)[C@H]2O[C@H]2C[C@](C)(N)[C@H](O)[C@H](C)O2)Oc2ccc(cc2Cl)[C@H]1O [VANCOMYCIN] | 0.5 µg/mL (≈ 0.345 µM) | – | – | – | –
COc1cc2nccc(Nc3cccc(C(F)(F)F)c3)c2cc1OCc1ccc(C(F)(F)F)cc1 | 4 µg/mL (≈ 8.12 µM) | 3 µg/mL (≈ 6.09 µM) | 6 µg/mL (≈ 12.2 µM) | 3 µg/mL (≈ 6.09 µM) | –
COc1cc2nccc(Nc3ccc(F)c(Cl)c3)c2cc1OCCOc1ccccc1 | 4 µg/mL (≈ 9.11 µM) | 3 µg/mL (≈ 6.84 µM) | 3 µg/mL (≈ 6.84 µM) | 3 µg/mL (≈ 6.84 µM) | –
COc1cc2nccc(Nc3ccc(F)c(Cl)c3)c2cc1OCc1ccccc1C | 8 µg/mL (≈ 18.9 µM) | 1.5 µg/mL (≈ 3.55 µM) | 3 µg/mL (≈ 7.09 µM) | 1.5 µg/mL (≈ 3.55 µM) | –
COc1cc2nccc(Nc3ccc(F)c(Cl)c3)c2cc1OCc1ccc(C(F)(F)F)cc1 | 4 µg/mL (≈ 8.39 µM) | 1.5 µg/mL (≈ 3.15 µM) | 3 µg/mL (≈ 6.29 µM) | 1.5 µg/mL (≈ 3.15 µM) | –
COc1cc2nccc(Nc3ccc(F)c(Cl)c3)c2cc1OCc1ccc(C(C)C)cc1 | 1 µg/mL (≈ 2.22 µM) | 1.5 µg/mL (≈ 3.33 µM) | 6 µg/mL (≈ 13.3 µM) | 3 µg/mL (≈ 6.65 µM) | IC50 (HepG2): 148 µM; Activity (Clostridioides difficile [3]): 20%; selectivity ratio [4]: > 60; Activity (Mus musculus [5]): Non-Toxic; Activity (Clostridioides difficile [6]): >80%; IC50 (HEK-293T): 146 µM; selectivity ratio [7]: > 60; Activity (Clostridioides difficile [8]): Active; Activity (Mus musculus [9]): Non-Toxic; Activity (Clostridioides difficile [10]): 32%; fold change (FC) (Clostridioides difficile [11]): 14
COc1cc2nccc(Nc3ccc(C)cc3)c2cc1OCc1ccc(C)cc1 | > 16 µg/mL | 12 µg/mL (≈ 31.2 µM) | – | – | –
COc1cc2nccc(Nc3ccc(C(F)(F)F)cc3)c2cc1OCc1ccc(C(F)(F)F)cc1 | 2 µg/mL (≈ 4.06 µM) | 0.75 µg/mL (≈ 1.52 µM) | 3 µg/mL (≈ 6.09 µM) | 0.75 µg/mL (≈ 1.52 µM) | IC50 (HepG2): 70.7 µM; selectivity ratio [4]: 15; IC50 (HEK-293T): 58.1 µM; selectivity ratio [7]: 15
CCCCCCCCCC(=O)N[C@@H](Cc1c[nH]c2ccccc12)C(=O)N[C@@H](CC(N)=O)C(=O)N[C@@H](CC(=O)O)C(=O)N[C@@H]1C(=O)NCC(=O)N[C@@H](CCCN)C(=O)N[C@@H](CC(=O)O)C(=O)N[C@H](C)C(=O)N[C@@H](CC(=O)O)C(=O)NCC(=O)N[C@H](CO)C(=O)N[C@@H]([C@H](C)CC(=O)O)C(=O)N[C@@H](CC(=O)c2ccccc2N)C(=O)O[C@@H]1C [DAPTOMYCIN] | – | 0.5 µg/mL (≈ 0.309 µM) | 0.5 µg/mL (≈ 0.309 µM) | 1 µg/mL (≈ 0.617 µM) | –
